Assay results as given in ChEMBL document CHEMBL1649302, “New small-molecule inhibitor class targeting human immunodeficiency virus type 1 virion maturation” (Antimicrob Agents Chemother, 2009).
Calls of active or inactive are those of the source. The calls are words filed in the database; no cut-off is given here.

Assays:
[1] = Therapeutic index, ratio of CC50 for human MT2 cells to EC50 for HIV1 NL4-3 infected in human MT2 cells; type: cell-based; conditions: read-out: TI
Summary of the method: (§1)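 TI was the mean CC50 (XTT, uninfected MT-2) divided by the mean EC50, determined for each cell line in each experiment.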

[2] = Therapeutic index, ratio of CC50 for human PM1 cells to EC50 for HIV1 NL4-3 infected in human PM1 cells; type: cell-based; conditions: read-out: TI
Summary of the method: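 PM1 cells infected at MOI 0.16 for 2 h, washed, then seeded at 1 × 10⁴ cells/well on half-log compound dilutions. After 5 days, supernatant p24 antigen was quantified by ELISA kit. EC50 is the concentration halving p24 versus infected untreated cells. CC50 was measured in PM1 cells by XTT formazan at 450 nm. TI is CC50 divided by EC50.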

[3] = Cytotoxicity against human CEM-SS cells after 6 days by XTT assay; type: cell-based
Summary of the method: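 Uninfected cells were incubated with half-log compound dilutions for 6 days, then given XTT/PMS for 4 h and read at 450 nm. CC50 was the concentration reducing formazan to 50% of uninfected, compound-free cells. Values are means ± SD from 3–5 experiments or individual values.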

[4] = Therapeutic index, ratio of CC50 for human MT2 cells to EC50 for HIV1 92HT594 infected in human MT2 cells; type: cell-based; conditions: read-out: TI; summary of the method: as §1
[5] = tested on: Human immunodeficiency virus 1; experiment: Antiviral activity against HIV1 NL4-3 infected in HEK293 cells assessed as decrease in virus production at 2 times EC90 after 72 hrs by beta-galactosidase reporter gene assay; type: functional
[6] = tested on: Human immunodeficiency virus 1; experiment: Antiviral activity against wild type HIV1 infected in human HeLa cells assessed as decrease in viral infection after 72 hrs by beta-galactosidase reporter gene assay; type: functional, organism-based; conditions: Human immunodeficiency virus 1, HeLa
Summary of the method: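 HeLa CD4 LTR/β-Gal cells (1 × 10⁴/well, DMEM + 10% FBS) were pretreated with half-log compound dilutions. They were then infected at MOI 0.03 with single-cycle NL4-3 ΔEnv reporter virus pseudotyped with envelope from HEK 293 cotransfection. EC50 was the concentration halving β-galactosidase activity versus infected untreated cells. Values are mean ± SD or representative of three experiments.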

[7] = tested on: Human immunodeficiency virus 1; experiment: Selectivity ratio of EC50 for HIV1 harboring spacer peptide A1V mutant protein infected in human HeLa cells to EC50 for wild type HIV1 infected in human HeLa cells; type: functional
Summary of the method: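 MT-2 cells were infected for 2 h with wild-type NL4-3 or recombinant NL4-3 carrying CA I201V or SP1 A1V. They were then cocultured with HeLa CD4 LTR/beta-Gal indicator cells in serially diluted compound. Beta-gal reporter was read after 4 days. EC50s are means ± SD of 3–6 experiments. Fold change is mutant EC50 divided by wild-type EC50.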

[8] = tested on: Human immunodeficiency virus 1; experiment: Antiviral activity HIV1 91US005 infected in human PBMC after 7 days by scintillation counting; type: functional, organism-based; conditions: Human immunodeficiency virus 1, 91US005, 168 h
Summary of the method: (§2)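 Fresh PBMCs from HIV/HBV-seronegative donors were PHA-stimulated (4 μg/ml, 48–72 h) and kept with IL-2 (20 U/ml), with at least two donors pooled. Cells were seeded at 5 × 10⁴/well and infected (final MOI ≅0.1) with nine compound concentrations in triplicate wells. After 7 days, reverse transcriptase activity was measured in cell-free supernatant.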

[9] = tested on: Human immunodeficiency virus 1; experiment: Antiviral activity HIV1 92HT596 infected in human PBMC after 7 days by scintillation counting; type: functional, organism-based; conditions: Human immunodeficiency virus 1, 92HT596, 168 h
Summary of the method: (§3)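 PBMCs came from buffy coats pooled from 3–4 seronegative donors, were PHA-stimulated (1.5 μg/ml, 3 days) and frozen. Thawed cells were infected 1 h at 37°C with virus input set by TCID50, then pelleted and resuspended in IL-2 (10 ng/ml). They were plated at 4 × 10⁵ cells/ml onto compounds for 7 days at 37°C. Supernatant RT activity was measured by Quan-T-RT scintillation assay.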

[10] = tested on: Human immunodeficiency virus 1; experiment: Antiviral activity HIV1 92HT599 infected in human PBMC after 7 days by scintillation counting; type: functional, organism-based; conditions: Human immunodeficiency virus 1, 92HT599, 168 h; summary of the method: as §3
[11] = tested on: Human immunodeficiency virus 1; experiment: Antiviral activity HIV1 92TH026 infected in human PBMC after 7 days by scintillation counting; type: functional, organism-based; conditions: Human immunodeficiency virus 1, 92TH026, 168 h; summary of the method: as §2
[12] = tested on: Human immunodeficiency virus 1; experiment: Antiviral activity HIV1 92US660 infected in human PBMC after 7 days by scintillation counting; type: functional, organism-based; conditions: Human immunodeficiency virus 1, 92US660, 168 h; summary of the method: as §2
[13] = tested on: Human immunodeficiency virus 1; experiment: Antiviral activity HIV1 96USHIPS7 infected in human PBMC after 7 days by scintillation counting; type: functional, organism-based; conditions: Human immunodeficiency virus 1, 96USHIPS7, 168 h; summary of the method: as §2
[14] = tested on: Human immunodeficiency virus 1; experiment: Antiviral activity HIV1 98IN022 infected in human PBMC after 7 days by scintillation counting; type: functional, organism-based; conditions: Human immunodeficiency virus 1, 98IN022, 168 h; summary of the method: as §3
[15] = Therapeutic index, ratio of CC50 for human PBMC to EC50 for HIV1 ROJO infected in human PBMC; conditions: read-out: TI
Summary of the method: (§4)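 PHA-stimulated (4 μg/ml, 48 to 72 h) PBMCs pooled from at least two seronegative donors, kept with 20 U/ml IL-2, plated at 5 × 10⁴ cells/well. Infected with clinical isolate (final MOI ≅0.1) alongside nine compound concentrations in triplicate wells, 7 days. Supernatant reverse transcriptase activity measured. TI is mean PBMC CC50 divided by mean EC50.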

[16] = Therapeutic index, ratio of CC50 for human PBMC to EC50 for HIV1 WEJO infected in human PBMC; conditions: read-out: TI; summary of the method: as §4
[17] = Therapeutic index, ratio of CC50 for human PBMC to EC50 for HIV1 91US056 infected in human PBMC; conditions: read-out: TI
Summary of the method: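 TI was the mean PBMC CC50 divided by the mean EC50 from the 7-day PBMC reverse transcriptase assay.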

[18] = Therapeutic index, ratio of CC50 for human PBMC to EC50 for HIV1 92BR026 infected in human PBMC; conditions: read-out: TI
[19] = Therapeutic index, ratio of CC50 for human PBMC to EC50 for HIV1 92BR030 infected in human PBMC; conditions: read-out: TI; summary of the method: as §4
[20] = Therapeutic index, ratio of CC50 for human PBMC to EC50 for HIV1 92US076 infected in human PBMC; conditions: read-out: TI; summary of the method: as §4
[21] = Therapeutic index, ratio of CC50 for human PBMC to EC50 for HIV1 93BR023 infected in human PBMC; conditions: read-out: TI; summary of the method: as §4
[22] = Therapeutic index, ratio of CC50 for human PBMC to EC50 for HIV1 96USHIPS7 infected in human PBMC; conditions: read-out: TI; summary of the method: as §4
[23] = Therapeutic index, ratio of CC50 for human PBMC to EC50 for HIV1 98IN022 infected in human PBMC; conditions: read-out: TI
Summary of the method: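 Frozen PHA-stimulated (1.5 μg/ml, 3 days) buffy-coat PBMCs pooled from three or four seronegative donors. Infected with a TCID50-based virus input per 10⁶ cells for 1 h at 37°C, then pelleted and resuspended in 10 ng/ml IL-2. Plated at 4 × 10⁵ cells/ml on compound dilutions for 7 days at 37°C. Supernatant RT measured by Quan-T-RT. TI is mean CC50 divided by mean EC50.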

[24] = tested on: Human immunodeficiency virus 1; experiment: Antiviral activity against HIV1 NL4-3 infected in HEK293 cells assessed as inhibition of viral p24 antigen production after 72 hrs

## CC(C)(C)c1ccc(C(Cn2cccc(C(F)(F)F)c2=O)NC2Cc3ccccc3C2)cc1 (centres undefined)
[1]
  selectivity ratio: 53
[2]
  selectivity ratio: 633
[3]
  CC50 at 144 h: 20000 nM
[4]
  selectivity ratio: 79
[5]
  inhibition (INH): 92%
[6]
  EC50: 206 nM
[7]
  Ratio EC50: >16
[8]
  EC50: > 17000 nM
[9]
  EC50: 320 nM
[10]
  EC50: 1400 nM
[11]
  EC50: > 17000 nM
[12]
  EC50: 12000 nM
[13]
  EC50: > 17000 nM
[14]
  EC50: 1300 nM
[15]
  selectivity ratio: < 1
[16]
  selectivity ratio: 11
[17]
  selectivity ratio: < 1
[18]
  selectivity ratio: < 1
[19]
  selectivity ratio: < 1
[20]
  selectivity ratio: 2430
[21]
  selectivity ratio: < 1
[22]
  selectivity ratio: < 1
[23]
  selectivity ratio: 13
[24]
  inhibition: inactive
